Results gathered from unrelated publications.
Compare with care: the assays were run in different laboratories.
RET: Proto-oncogene tyrosine-protein kinase receptor Ret (RET, Homo sapiens, UniProt P07949)
RET M918T: Proto-oncogene tyrosine-protein kinase receptor Ret (RET, Homo sapiens, UniProt P07949, M918T)
RET V804M: Proto-oncogene tyrosine-protein kinase receptor Ret (RET, Homo sapiens, UniProt P07949, V804M)
RET V804L: Proto-oncogene tyrosine-protein kinase receptor Ret (RET, Homo sapiens, UniProt P07949, V804L)

SMILES | target | read-out | technique | concentration | remaining binding
CN(C)CC#Cc1ccc(OCCCc2sc(N3CCc4cccc(C(=O)Nc5nc6ccccc6s5)c4C3)nc2C(=O)O)c(F)c1 | RET | cell-free assay | competition with immobilised ligand | 1 µM | 100%
Cc1cnc(Nc2ccc(C(=O)N3CCC(N4CCCC4)CC3)cc2)nc1-c1cc2ccccc2s1 | RET M918T | binding | competition with immobilised ligand | 1 µM | 5.2%
COc1cnc(Nc2cccc(S(N)(=O)=O)c2)nc1N1CCN(c2ccccc2)CC1 | RET V804M | binding | competition with immobilised ligand | 1 µM | 67%
O=C(c1ccc(Nc2ncc(Cl)c(-c3cc4ccccc4s3)n2)cc1)N1CCC(N2CCCC2)CC1 | RET | binding | competition with immobilised ligand | 1 µM | 25%
CN1CCN(c2ccc(Nc3nccc(-c4cccc([N+](=O)[O-])c4)n3)cc2C(F)(F)F)CC1 | RET V804M | binding | – | 10 µM | 49%
Cc1cc(C)c(-n2ccn3nc(-c4cccnc4)cc23)cc1NC(=O)c1cc(C#N)cc(S(F)(F)(F)(F)F)c1 | RET V804M | cell-free assay | competition with immobilised ligand | 0.1 µM | 94.5%
C[C@@H]1CN(c2ccc3ncc(-c4ccc5[nH]nc(C6CC6)c5c4)n3n2)C[C@H](C)O1 | RET | binding | competition with immobilised ligand | 50 nM | 88%
N[C@H]1CCN(c2nccc(-c3cnn4ncccc34)n2)C1 | RET V804L | binding | – | 1 µM | 93%
c1cncc(-c2cccc(Nc3nccc(NC4CCCCC4)n3)c2)c1 | RET V804L | binding | competition with immobilised ligand | 10 µM | 10%
O=C(NCCCN1CCOCC1)c1ccc(Nc2nccc(-c3cc4ccccc4s3)n2)cc1 | RET V804L | binding | competition with immobilised ligand | 1 µM | 100%
CN(C)c1ncc(F)c(-c2cnn3ncccc23)n1 | RET M918T | binding | – | 1 µM | 96%
CNC(=O)[C@@H]1CC[C@@H](n2c(-c3ccc4cnccc4c3)nc3ccc(C(=O)NCc4cccc(C(N)=O)c4)cc32)C1 | RET | binding | competition with immobilised ligand | 1 µM | 96%
Cc1c(NC(=O)c2cc(C(N)=O)nc3cc(F)ccc23)c(C(F)(F)F)nn1Cc1ccc(C(C)(C)C)cc1 | RET V804M | cell-free assay | competition with immobilised ligand | 1 µM | 100%
COc1ccnn2ncc(-c3ccnc(N(C)C)n3)c12 | RET M918T | binding | – | 1 µM | 100%
O=C(Nc1c[nH]nc1C(=O)NC1CCNCC1)c1cc(F)cc(F)c1 | RET | binding | competition with immobilised ligand | 1 µM | 100%
CN(CCCC(F)(F)F)c1nccc(-c2cnn3ncccc23)n1 | RET | binding | – | 1 µM | 86%
O=C(N[C@H]1CCCCC/C=C\C2C[C@@]2(C(=O)O)NC(=O)[C@@H]2C[C@@H](Oc3ccncc3)CN2C1=O)OC1CCCC1 (stereo partly drawn) | RET V804M | binding | competition with immobilised ligand | 1 µM | 100%
CCN1CCN(Cc2ccc(C(=O)Nc3ccc(C)c(Oc4ccc5c(c4)CC(=O)N5)c3)cc2C(F)(F)F)CC1 | RET | binding | competition with immobilised ligand | 1 µM | 14%
O=C(Nc1cccnn1)N1CCC(=Cc2cccc(Oc3ccc(C(F)(F)F)cn3)c2)CC1 | RET | cell-free assay | competition with immobilised ligand | 1 µM | 100%
F[C@@H]1CCN(c2nccc(-c3cnn4ncccc34)n2)C1 | RET V804M | binding | – | 1 µM | 72%
COc1cc(-c2cn(C3CCc4ccccc4N(CC(F)(F)F)C3=O)nn2)ccc1-n1ccc(C)n1 (stereo not drawn) | RET M918T | cell-free assay | competition with immobilised ligand | 1 µM | 100%
C[C@@H]1CCN(c2nccc(-c3cnn4ncccc34)n2)C1 | RET V804M | binding | – | 1 µM | 88%
CNC(=O)Nc1ccc2c(c1)CC[C@@]21OC(=O)N(CC(=O)N(Cc2ccc(F)cc2)[C@@H](C)C(F)(F)F)C1=O | RET V804M | cell-free assay | competition with immobilised ligand | 1 µM | 98%
CN(C)c1nccc(-c2cnn3ncccc23)n1 | RET V804L | binding | – | 1 µM | 99%
